Bioassay records: PubChem BioAssay, several laboratories
Shown are actives, neighbours in structure and some others; about 1.8% of the full set was active somewhere.
APJ antagonist – APJ receptor antagonism | P35414 | CHO-K1 APJ beta-arrestin complementation, luminescence | inhibition, % at 20 µM | 330,000 tested, 0.32% active;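 active = inhibition above about 40% at 20 µM, limit read from the data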;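 also: cells challenged with 10 nM apelin-13 agonist together with compound; plate controls were apelin-13 plus DMSO wells for no effect and DMSO wells lacking apelin-13 for full effect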
B2AR ag – activates human beta-2 adrenergic receptor causing internalization; P07550; Am2.2-beta2AR cells, FAP receptor internalization, flow cytometry; response, % (concentration not given with the values); 340,000 tested, 0.43% active;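 active = response above a set limit, near 3 SD of response in nonfluorescent compounds, cut at about 42% in these data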
APJ agonist – APJ receptor agonism. P35414. CHO-K1 APJ PathHunter beta-arrestin, luminescence; 0% DMSO wells, 100% apelin. activation, % at 20 µM. 330,000 tested, 0.11% active. AID 2520;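 active = activation more than six SD over the plate average, tested at 20 µM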;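 also: 0% = DMSO alone and 100% = apelin-13 at 10 nM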
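Assay system – PathHunter CHO-K1 APJ (AGTRL-1) beta-arrestin reporter cells · Compound – one dose, 20 µM compound, 1% DMSO · Timing – compound 90 min 25 °C, reagent 1 h · Measured by – luminescence from split beta-galactosidase complementation, Galacton Star/Emerald II substrate · Measure – beta-arrestin recruitment to APJ as agonist activity, luminescent signal · Benchmarks – DMSO vs Apelin-13 10 nM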
CCR6 antag – antagonists of human CCR6 receptor | P51684 | CHO-K1 CCR6 PathHunter beta-arrestin, luminescence, CCL20-stimulated | inhibition, % at 20 µM | 340,000 tested, 0.49% active | AID 493098;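 active = compounds whose inhibition of the agonist-driven luminescence signal at 20 µM reaches about 50%, limit read from the data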;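 also: cells stimulated with CCL20 at 14 nM final; plate controls were DMSO with CCL20 for no effect and DMSO without agonist for full effect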
Target sequence (P51684 whole entry, looked up): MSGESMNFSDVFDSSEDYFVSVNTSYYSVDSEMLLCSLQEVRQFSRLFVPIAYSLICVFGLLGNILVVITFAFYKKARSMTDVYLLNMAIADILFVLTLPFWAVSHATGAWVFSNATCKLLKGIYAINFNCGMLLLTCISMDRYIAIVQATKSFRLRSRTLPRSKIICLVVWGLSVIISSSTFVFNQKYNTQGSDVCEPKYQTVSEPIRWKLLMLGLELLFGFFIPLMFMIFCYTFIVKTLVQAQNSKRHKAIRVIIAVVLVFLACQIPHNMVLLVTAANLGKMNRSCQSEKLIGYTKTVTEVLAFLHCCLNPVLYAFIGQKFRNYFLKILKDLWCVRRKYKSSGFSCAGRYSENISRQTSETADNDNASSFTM
CXCR6 block – CXCR6 (human) receptor inhibition; O00574; CHO-K1 PathHunter CXCR6 beta-arrestin, luminescence; inhibition, % at 20 µM; 360,000 tested, 0.36% active; AID 602244; in the data active = inhibition above about 34%, passing the limit was not always enough;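 also: antagonist mode with CXCL16 agonist at 10 nM final; 0% = 10 nM CXCL16 with DMSO and 100% = unstimulated wells without agonist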
EBI2 block – EBI2 (human) antagonism. EBI2 beta-arrestin recruitment, luminescence, 7a,25-OHC stimulated. inhibition, % at 5 µM. 360,000 tested, 0.81% active. AID 651636; in the data active = inhibition above about 38%;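 also: enzyme fragment complementation signal reports receptor beta-arrestin coupling in cells; 0% = agonist plus DMSO wells and 100% = wells without agonist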
APJ ag confirm – APJ receptor agonism confirmation. shares compounds with APJ agonist. CHO-K1 APJ PathHunter beta-arrestin, luminescence. activation, % at 20 µM. 310 tested, 10% active;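 active = activation above 40%, taking the highest of four retests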;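 also: plate controls were DMSO wells for no effect and apelin-13 at 10 nM for full effect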
* = called active by the depositor; nt = no result given.

SMILES | APJ antagonist | B2AR ag | APJ agonist | CCR6 antag | CXCR6 block | EBI2 block | APJ ag confirm
CCCn1c(=O)c(C(=O)Nc2c(C)n(C)n(-c3ccccc3)c2=O)c(O)c2ccccc21 | -12 | -5 | 26* | -11 | 9 | -3 | 19
O=C(COC(=O)c1ccc2c(c1Cl)C(=O)c1ccccc1C2=O)NC1CC1 | -29 | -3 | 13* | -18 | -24 | -9 | 25
C[C@@H]1CN([C@@H](C)CO)C(=O)CCCn2cc(nn2)CO[C@H]1CN(C)C(=O)c1cc(-c2ccccc2)on1 | nt | nt | nt | nt | 2 | -10 | nt
CCOC(=O)c1c(NC(=O)CS(=O)(=O)c2cn(CC)c3ccccc23)sc2c1CCCC2 | 1 | 3 | -1 | 5 | 2 | 18 | nt
CS(=O)c1nc(-c2ccc(Br)cc2)cc(-c2ccccc2)c1C#N (configuration not stated) | -6 | 99* | 36* | 10 | -16 | 64* | 18
O=[N+]([O-])c1cc(-c2nc3nc4ccccc4nc3n2CCc2ccccc2)cc([N+](=O)[O-])c1 | -49 | -10 | 17* | 13 | -6 | -6 | 10
Clc1cccc(Oc2ncccn2)c1 | -4 | 5 | -3 | 0 | 1 | -14 | nt
C[C@@H]1CN([C@@H](C)CO)C(=O)CCCn2cc(nn2)CO[C@H]1CN(C)C(=O)c1ccc2ccn(C)c2c1 | nt | nt | nt | nt | 0 | 2 | nt
COc1cc2nc(N3CCN(c4cc(C)ccc4C)CC3)nc(N)c2cc1OC | -26 | 28 | 20* | -5 | -23 | 16 | 34
COc1ccc(-c2ccc3c(c2)S(=O)(=O)c2cccc(C(=O)NC4CCCC4)c2C3=O)cc1OC | 1 | -8 | 9.0* | -3 | 3 | -21 | 11
O=C(NCCc1ccccc1O)c1cc2c(cc1[N+](=O)[O-])OCO2 | nt | 0 | nt | 3 | -4 | -1 | nt
C=CCC(C(=O)OC)(C(=O)OC)c1ccc([N+](=O)[O-])cc1[N+](=O)[O-] | -35 | -1 | 14* | 2 | 1 | -13 | 4
O=C(CC[C@H]1O[C@@H](n2ccc(=O)[nH]c2=O)[C@H](O)[C@@H]1O)N[C@H](Cc1ccccc1)C(=O)NC1CCCCC1 | nt | nt | nt | nt | -3 | -10 | nt
COc1ccccc1CNc1cccc(C)n1 | nt | nt | nt | nt | -2 | 4 | nt
Cc1ccc(-n2ncc3c(N4CCN(c5ccccc5)CC4)ncnc32)c(C)c1 | -29 | 28 | 17* | -13 | -5 | -19 | 40*
O=c1cc(CN(Cc2ccccc2)Cc2ccccc2)c2ccccc2o1 | nt | nt | nt | nt | 8 | 9 | nt
O=C(OCC(=O)N1CCCC1=O)c1cc2ccccc2o1 | -4 | 2 | 16* | -2 | -3 | -8 | 14
COc1ccc(N/C=C(\C#N)S(=O)(=O)c2ccc(OC)cc2)cc1 | -15 | -3 | -3 | 9 | 0 | -2 | nt
C#CCN(C[C@@H](CC(C)C)NC(=O)OC(C)(C)C)S(=O)(=O)c1ccc(Br)cc1F | nt | 4 | nt | 21 | 1 | 6 | nt
Cc1nnc(N2CCCC(C(=O)Nc3cc(F)ccc3F)C2)c2nn(-c3ccccc3)c(C)c12 (configuration not stated) | -20 | 16 | 21* | 4 | 0 | -10 | 30
N/C(=N\OC(=O)c1cccnc1)c1ccccc1Cl | -91 | 3 | 8.9* | -37 | -15 | -14 | 22
C[C@H](CO)N1C[C@H](C)[C@H](CN(C)C(=O)Nc2ccccc2F)OCc2cnnn2CCCC1=O | nt | nt | nt | nt | 6 | -5 | nt
CCSc1nc(O)c(CC)c(=O)n1C(C)CC (configuration not stated) | -19 | 6 | 39* | -25 | -3 | -1 | 61*
CC(=O)Nc1ccc(NC(=O)COC(=O)c2ccc([N+](=O)[O-])o2)cc1 | -22 | -2 | 12* | 3 | -24 | -12 | 11
Cc1ccc2c(c1)c(=O)c1c3n2CCN(C(=O)CCl)C3CC1 (configuration not stated) | -15 | 6 | 37* | -4 | 1 | -21 | 22
SMILES | APJ antagonist | B2AR ag | APJ agonist | CCR6 antag | CXCR6 block | EBI2 block | APJ ag confirm
N/C(Cc1ccccc1)=N\OC(=O)c1cccc2ccccc12 | -33 | 4 | 12* | 6 | -26 | 15 | 37
Cc1nn(-c2ccccc2)c(C)c1C(=O)OC(C)C(=O)Nc1ccc(C(N)=O)cc1 (configuration not stated) | 2 | -8 | -3 | 5 | 1 | 1 | nt
COc1ccc(C(=O)Oc2c(CN3CCOCC3)cc(Cl)c3cccnc23)cc1OC | 15 | nt | -5 | 11 | nt | nt | nt
Cc1csc2nc(COC(=O)c3ccc(Cl)c([N+](=O)[O-])c3)cc(=O)n12 | -3 | -3 | 30* | 19 | 24 | 9 | 10
CCOc1cc([N+](=O)[O-])cc2c1C(=O)Nc1ccccc1O2 | -20 | -103 | 14* | -10 | -8 | -4 | 11
O=C(NCc1ccccc1)c1nc2ccccc2s1 | -5 | -2 | -1 | 15 | 2 | -8 | nt
Cn1c(N2CCOCC2)c(/C=N/OC(=O)c2ccc(F)cc2)c2ccccc21 | -48 | -5 | 17* | 1 | -6 | 0 | 39
COc1cccc(-c2oc3c(c2C(=O)OCCN2CCCCC2)C(O)CCC3)c1 (configuration not stated) | nt | nt | nt | nt | 4 | -4 | nt
CC1(Cc2ccc(C(F)(F)F)nc2)C(=O)Nc2cc(-c3ccccc3Cl)ccc21 (configuration not stated) | nt | nt | nt | nt | 2 | 6 | nt
O=C(CSc1ncnc2c1nnn2-c1ccc(F)cc1)NCC1CCCO1 (configuration not stated) | 17 | 1 | -4 | 14 | 1 | 5 | nt
COc1ccc(Nc2cc(NCCCO)c([N+](=O)[O-])c3nonc23)cc1 | 20 | -10 | -3 | 21 | 12 | 20 | nt
Cc1cccc(C(=O)O/N=C(\N)Cc2cccc3ccccc23)c1 | -143 | 3 | 42* | -24 | -17 | -12 | 33
CC(=O)/C(=N\Nc1ccccc1)Sc1cccc2cccnc12 | 15 | -8 | -4 | 10 | 3 | 17 | nt
COc1cc(OC)cc(-c2n[nH]c(=S)n2-c2cc(OC)ccc2OC)c1 | -3 | 0 | 36* | 20 | 3 | -10 | 40*
Cc1ccccc1NC(=O)CSc1nnc2ccc(-c3cccnc3)nn12 | 8 | -7 | 5 | 2 | 7 | 0 | nt
Cc1onc(-c2ccccc2Cl)c1C(=O)O/N=C(\N)c1ccccc1 | -112 | -6 | 31* | -28 | -34 | -14 | 21
CCCSc1nc(O)c(C2OC(=O)c3c2ccc(OC)c3OC)c(=O)n1-c1ccccc1 (configuration not stated) | 10 | 18 | 23* | 10 | 6 | 6 | 39
